# ChEMBL document CHEMBL5712908, “A genome-wide RNAi screen reveals essential therapeutic targets of breast cancer stem cells” (2019)
# Activity calls are given as the source filed them. The calls are words filed in the database; no cut-off is given here.
# How the values were obtained:
# [1] = Antitumor activity against human S68 cells assessed as K-score by measuring ALDHbr cells by LSR2 cytometer; type: functional
# Method in brief: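 Cell lines exposed for 72 h in adherent culture to a range of concentrations centred on the MTS-derived IC50. ALDHbr proportion measured by ALDEFLUOR flow cytometry (LSR2). K-score is the linear regression coefficient, on log10-transformed doses, between the untreated condition and the dose predicted to give a 50% decrease or increase in ALDHbr proportion versus control.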
# SUM-159-PT [2] = test: Synergistic apoptosis in human SUM159 cell expressing ALDH at 500 nM incubated for 72 hrs in presence of salinomycin by ALDEFLUOR/YO-PRO-3/ Hoechst 33342 staining based high content imaging microscopic analysis; type: functional
# Method in brief: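 SUM159 cells seeded at 3,000 cells/well in collagen-coated 96-well plates. Drug added at 6, 24 and 48 h post-seeding. Cisplatin served as positive control and 0.1% v/v DMSO as vehicle control. At 72 h post-seeding, cells were stained with ALDEFLUOR, YO-PRO-3 (1/4,000) and Hoechst 33342 (10 μg/ml) in ALDEFLUOR buffer for 30 min at 37°C, then imaged on ice by high-content microscopy, 9 fields/well. DEAB set the ALDHbr gate. YO-PRO-3⁺ fraction per subpopulation was gated against untreated cells.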
# SUM-159-PT [3] = test: Anticancer activity against human SUM159 cells assessed as effect on RFP+/BFP+ cell ratio upto 100 uM after 72 hrs by ALDEFLUOR staining based flow cytometric analysis; type: functional
# SUM-159-PT [4] = test: Synergistic anticancer activity against human SUM159 cells expressing BFP assessed as reduction in ALDHbr cell at 5 to 500 nM in presence of salinomycin by LSR2 cytometer analysis; type: functional, cell-based; details: dose 5-500 nM
# Breast cancer cell line [5] = test: Antitumor activity against human CRCM434 negative breast cancer cells orthotopically xenografted in NSG mouse model of PDX assessed as reduction in tumor volume at 50 mg/kg, ip 5 out of 7 for 2 weeks; type: functional, organism-based
# Method in brief: (§1)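 Chemo-naïve triple-negative PDX cells injected at 100,000 per fat pad, two fat pads per NSG mouse. At ~80 mm³ tumours, mice received i.p. 3 mg/kg daily for 14 days or 50 mg/kg 5 of 7 days for 2 weeks; placebo was DMSO/HPCD 10% (1:9). Five mice (10 tumours) per group. Tumour growth monitored; after 2 weeks tumours dissociated, mouse cells excluded via anti-H2Kd, ALDHbr measured by ALDEFLUOR flow cytometry and normalised to vehicle.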
# Breast cancer cell line [6] = test: Synergistic antitumor activity against human CRCM434 negative breast cancer cells orthotopically xenografted in NSG mouse model of PDX assessed as reduction in tumor volume at 50 mg/kg, ip 5 out of 7 for 2 weeks cotreated with salinomycin; type: functional, organism-based
# Method in brief: (§2)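 Orthotopic PDX in NSG mice, 100,000 cells per fat pad, two pads per mouse; treatment from ~80 mm³ tumours with salinomycin i.p. 3 mg/kg daily 14 days, JQ1 i.p. 50 mg/kg 5 of 7 days for 2 weeks, or combination, against placebo DMSO/HPCD 10% (1:9). Tumour growth monitored; n = 10 tumours per group.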
# Breast cancer cell line [7] = test: Synergistic antitumor activity against human CRCM494 negative breast cancer cells orthotopically xenografted in NSG mouse model of PDX assessed as reduction in tumor volume at 50 mg/kg, ip 5 out of 7 for 2 weeks cotreated with salinomycin; type: functional, organism-based; method in brief: as §2
# Breast cancer cell line [8] = test: Antitumor activity against human CRCM404 negative breast cancer cells orthotopically xenografted in NSG mouse model of PDX assessed as reduction ALDHbr cells at 50 mg/kg, ip 5 out of 7 for 2 weeks by LSR2 cytometer analysis; type: functional, organism-based; method in brief: as §1
# Breast cancer cell line [9] = test: Synergistic antitumor activity against human CRCM434 negative breast cancer cells orthotopically xenografted in NSG mouse model of PDX assessed as reduction ALDHbr cells at 50 mg/kg, ip 5 out of 7 for 2 weeks cotreated with salinomycin by LSR2 cytometer analysis; type: functional
# Breast cancer cell line [10] = test: Antitumor activity against human reimplanted CRCM404 negative breast cancer cells orthotopically xenografted in NSG mouse model of PDX assessed as reduction tumor volume at 50 mg/kg, ip 5 out of 7 for 2 weeks by limiting dilation analysis; type: functional, organism-based
# Method in brief: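 After 2 weeks of i.p. treatment (3 mg/kg daily or 50 mg/kg 5 of 7 days), dissociated PDX tumour cells reimplanted into secondary NSG mice at 50, 500 or 5,000 cells. A mouse counted as tumour-bearing once a tumour reached 10 mm. bCSC frequency per 10,000 cells estimated by ELDA; pairwise chi-square test.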
# Breast cancer cell line [11] = test: Synergistic antitumor activity against human reimplanted CRCM434 negative breast cancer cells orthotopically xenografted in NSG mouse model of PDX assessed as reduction tumor volume at 50 mg/kg, ip 5 out of 7 for 2 weeks cotreated with salinomycin by limiting dilation analysis; type: functional, organism-based
# Breast cancer cell line [12] = test: Synergistic antitumor activity against human CRCM434 negative breast cancer cells xenografted in NSG mouse model of PDX assessed as reduction metastasis formation in liver at 50 mg/kg, ip 5 out of 7 for 2 weeks cotreated with salinomycin; type: functional, organism-based
# Method in brief: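 Luciferase-expressing PDX cells sorted H2Kd⁻ and viable, 100,000 in 100 μl PBS injected in NSG tail vein. From the next day, salinomycin 3 mg/kg i.p. daily and/or JQ1 50 mg/kg i.p. 5 of 7 days for 2 weeks. Lungs and liver imaged by bioluminescence after i.p. luciferin 30 mg/kg; normalised photon flux; 10 mice/group; Wilcoxon test.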
smiles,measurement,setting,value
Cc1sc2c(c1C)C(c1ccc(Cl)cc1)=N[C@@H](CC(=O)OC(C)(C)C)c1nnc(C)n1-2,Activity,[1],-0.15
same,Activity,SUM-159-PT [2],Active
same,Activity,SUM-159-PT [3],inactive
same,Activity,SUM-159-PT [4],Active
same,Activity,Breast cancer cell line [5],Active
same,Activity,Breast cancer cell line [6],Active
same,Activity,Breast cancer cell line [7],Active
same,Activity,Breast cancer cell line [8],Active
same,fold change (FC),Breast cancer cell line [9],2
same,Activity,Breast cancer cell line [10],Active
same,Activity,Breast cancer cell line [11],Active
same,Activity,Breast cancer cell line [12],Active
